According to ChEMBL document CHEMBL4257585, “Structure-Activity Relationships of Photoswitchable Diarylethene-Based β-Hairpin Peptides as Membranolytic Antimicrobial and Anticancer Agents” (J Med Chem, 2018):
Converted amounts (≈) assume the structure as drawn. Each block holds one molecule with its values, some of them ahead of it.

Assays:
Bacillus subtilis = experiment: Antimicrobial activity against Bacillus subtilis DSM 347 after 22 hrs by resazurin dye based spectrophotometry; assay type: functional; details: DSM 347, 22 h
Outline: (§1)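 2-fold broth microdilution in Mueller–Hinton medium; peptide stocks 1024 μg/mL in 50% ethanol. Exponential-phase cultures diluted to OD550 0.2, then 1:100 (B. subtilis) or 1:1000 (E. coli), giving 5 × 10^5 CFU/mL per well. Incubated 22 h, 37 °C, static; then resazurin (0.2 mg/mL solution) added for 2 h at 37 °C, read visually and spectrophotometrically. Tested in both photoforms.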

Escherichia coli = experiment: Antimicrobial activity against Escherichia coli DSM 1103 after 22 hrs by resazurin dye based spectrophotometry; assay type: functional; details: DSM 1103, 22 h; outline: as §1
HeLa = experiment: Cytotoxicity against human HeLa cells assessed as reduction in cell viability after 24 hrs by MTT assay; assay type: functional, cell-based
Outline: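 HeLa cells seeded at about 5 × 10^4 cells/mL in DMEM with 10% FBS, 2 mM glutamine, gentamicin; 24 h adaptation (37 °C, 5% CO2), then 24 h peptide exposure. MTT 4 h, formazan in DMSO read at 570 nm. 2-fold series 256–0.5 (open) or 512–1 μg/mL (closed), four repetitions; IC50 extrapolated from killing curves. Closed form handled in dim light.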

[1] = Hemolytic activity against human RBC assessed as hemolysis after 30 mins by colorimetric method; assay type: ADME, cell-based, Erythrocyte; details: human red blood cells (erythrocytes)
Outline: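 Human erythrocytes washed twice in isotonic 172 mM Tris-HCl, pH 7.6; peptides dissolved in DMSO, diluted in buffer, two independent 10-step 2-fold series from 256 or 192 μg/mL. HC50 extrapolated as 50% hemolysis concentration.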

[2] = Therapeutic index, ratio of HC50 for human RBC to MIC for Escherichia coli DSM 1103; assay type: toxicity; details: human red blood cells versus Escherichia coli DSM 1103
Outline: (§2)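 Ratio of HC50 (RBC) to HeLa IC50 or to MIC against B. subtilis or E. coli; values measured in mg/mL and recalculated to μM, 2-fold dilution without curve fitting, accuracy within a factor of 2.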

[3] = Therapeutic index, ratio of HC50 for human RBC to MIC for Bacillus subtilis DSM 347; assay type: toxicity; details: human red blood cells versus Bacillus subtilis DSM 347; outline: as §2
[4] = Selective ratio of HC50 for human RBC to IC50 for human HeLa cells; assay type: toxicity; details: human red blood cells versus HeLa cells; outline: as §2
HepG2 = experiment: Cytotoxicity against human HepG2 cells assessed as reduction in cell viability after 24 hrs by MTT assay; assay type: functional, cell-based; details: HepG2, 24 h
Outline: (§3)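 Cells were grown in DMEM with 10% FBS, 2 mM L-glutamine and 40 μg/mL gentamicin, seeded at about 5 × 10^4 cells/mL, and allowed 24 h adaptation (37 °C, 5% CO2). Peptides were then added for 24 h as 2-fold dilutions (open 256–0.5, closed 512–1 μg/mL), closed form handled under dim light. MTT was given for 4 h, formazan dissolved in DMSO and read at 570 nm. Four repetitions; IC50 extrapolated from viability curves.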

MCF7 = experiment: Cytotoxicity against human MCF7 cells assessed as reduction in cell viability after 24 hrs by MTT assay; assay type: functional, cell-based; details: MCF7, 24 h; outline: as §3
MIA PaCa-2 = experiment: Cytotoxicity against human MIAPaCa2 cells assessed as reduction in cell viability after 24 hrs by MTT assay; assay type: functional, cell-based; details: MIA PaCa-2, 24 h; outline: as §3
[5] = Cytotoxicity against human MOR cells assessed as reduction in cell viability after 24 hrs by MTT assay; assay type: functional, cell-based; outline: as §3
[6] = Cytotoxicity against human doxorubicin-resistant MOR cells assessed as reduction in cell viability after 24 hrs by MTT assay; assay type: functional, cell-based; outline: as §3

SMILES: Cc1sc2cc1C1=C(CCC1)c1cc(sc1C)C(=O)[C@H]1CCCN1C(=O)[C@H](C(C)C)NC(=O)[C@H](CCCN)NC(=O)[C@H]([C@H](O)C(C)C)NC(=O)[C@@H]1CCCN1C(=O)[C@@H](Cc1ccccc1)NC(=O)[C@H](C(C)C)NC(=O)[C@H](CCCN)NC(=O)[C@H](C(C)C)NC2=O
- MIC (Bacillus subtilis): 3 µM (≈ 3.85 µg/mL)
- MIC (Escherichia coli): 50 µM (≈ 64.1 µg/mL)
- IC50 (HeLa): 9 µM
- HC50 at 0.5 h [1]: 20 µM
- selectivity ratio [2]: 0.4
- selectivity ratio [3]: 6.7
- selectivity ratio [4]: 2.2
- IC50 (HepG2): 5 µM
- IC50 (MCF7): 6 µM
- IC50 (MIA PaCa-2): 6 µM
- IC50 [5]: 5 µM
- IC50 [6]: 5 µM

SMILES: CC[C@H](C)[C@@H]1NC(=O)c2cc(c(C)s2)C2=C(CCC2)c2cc(sc2C)C(=O)[C@H]2CCCN2C(=O)[C@H](CC(C)C)NC(=O)[C@H](CCCN)NC(=O)[C@H]([C@@H](C)CC)NC(=O)[C@@H]2CCCN2C(=O)[C@H]2CCCN2C(=O)[C@H](CC(C)C)NC(=O)[C@H](CCCN)NC1=O
- MIC (Bacillus subtilis): 2 µM (≈ 2.52 µg/mL)
- MIC (Escherichia coli): 51 µM (≈ 64.2 µg/mL)
- IC50 (HeLa): 6 µM
- HC50 at 0.5 h [1]: 8 µM
- selectivity ratio [2]: 0.2
- selectivity ratio [3]: 4
- selectivity ratio [4]: 1.3

SMILES: Cc1sc2cc1C1=C(CCC1)c1cc(sc1C)C(=O)[C@H]1CCCN1C(=O)[C@H]([C@H](O)C(C)C)NC(=O)[C@H](CCCN)NC(=O)[C@H](C(C)C)NC(=O)[C@@H]1CCCN1C(=O)[C@@H](Cc1ccccc1)NC(=O)[C@H](C(C)C)NC(=O)[C@H](CCCN)NC(=O)[C@H](C(C)C)NC2=O
- MIC (Bacillus subtilis): 2 µM (≈ 2.57 µg/mL)
- MIC (Escherichia coli): 100 µM (≈ 128 µg/mL)
- IC50 (HeLa): 31 µM
- HC50 at 0.5 h [1]: 39 µM
- selectivity ratio [2]: 0.4
- selectivity ratio [3]: 25
- selectivity ratio [4]: 1.3

Continued, in another order:

- MIC (Bacillus subtilis): 9 µM (≈ 11.5 µg/mL)
- MIC (Escherichia coli): 100 µM (≈ 128 µg/mL)
SMILES: CC(C)[C@@H]1NC(=O)C2=CC3=C4CCCC4=C4C=C(S[C@]4(C)[C@@]3(C)S2)C(=O)[C@H]2CCCN2C(=O)[C@H](C(C)C)NC(=O)[C@H](CCCN)NC(=O)[C@H]([C@H](O)C(C)C)NC(=O)[C@@H]2CCCN2C(=O)[C@@H](Cc2ccccc2)NC(=O)[C@H](C(C)C)NC(=O)[C@H](CCCN)NC1=O
- IC50 (HeLa): 150 µM
- HC50 at 0.5 h [1]: 200 µM
- selectivity ratio [2]: 2
- selectivity ratio [3]: 21.3
- selectivity ratio [4]: 1.3
- IC50 (HepG2): 100 µM
- IC50 (MCF7): 150 µM
- IC50 (MIA PaCa-2): 150 µM
- IC50 [5]: 150 µM
- IC50 [6]: 100 µM

- MIC (Bacillus subtilis): 6 µM (≈ 7.68 µg/mL)
- MIC (Escherichia coli): 200 µM (≈ 256 µg/mL)
SMILES: CC(C)[C@@H]1NC(=O)C2=CC3=C4CCCC4=C4C=C(S[C@]4(C)[C@@]3(C)S2)C(=O)[C@H]2CCCN2C(=O)[C@H](C(C)C)NC(=O)[C@H](CCCN)N(C)C(=O)[C@H](C(C)C)NC(=O)[C@@H]2CCCN2C(=O)[C@@H](Cc2ccccc2)N(C)C(=O)[C@H](C(C)C)NC(=O)[C@H](CCCN)NC1=O
- IC50 (HeLa): 100 µM
- HC50 at 0.5 h [1]: 192 µM
- selectivity ratio [2]: 1
- selectivity ratio [3]: 32
- selectivity ratio [4]: 1.9

- MIC (Bacillus subtilis): 4 µM (≈ 7.29 µg/mL)
- MIC (Escherichia coli): 18 µM (≈ 32.8 µg/mL)
SMILES: Cc1sc2cc1C1=C(CCC1)c1cc(sc1C)C(=O)[C@H]1CCCN1C(=O)[C@H](CC(C)C)NC(=O)[C@H](CCCCN)NC(=O)[C@H](C(C)C)NC(=O)[C@H](CCCCN)NC(=O)[C@H](CC(C)C)NC(=O)[C@H](CCCCN)N(C)C(=O)[C@@H](Cc1ccccc1)NC(=O)[C@H](C(C)C)NC(=O)[C@H](CCCCN)NC(=O)[C@H](CC(C)C)NC(=O)[C@H](CCCCN)NC(=O)[C@H](C(C)C)NC2=O
- IC50 (HeLa): 2 µM
- HC50 at 0.5 h [1]: < 1 µM
- selectivity ratio [2]: 0.1
- selectivity ratio [3]: 0.3
- selectivity ratio [4]: 0.5

- MIC (Bacillus subtilis): 1 µM (≈ 1.57 µg/mL)
- MIC (Escherichia coli): 21 µM (≈ 32.9 µg/mL)
SMILES: Cc1sc2cc1C1=C(CCC1)c1cc(sc1C)C(=O)[C@H]1CCCN1C(=O)[C@H](CCCCN)NC(=O)[C@H](CC(C)C)NC(=O)[C@H](CCCCN)NC(=O)[C@H](C(C)C)NC(=O)[C@@H]1CCCN1C(=O)[C@@H](Cc1ccccc1)NC(=O)[C@H](CC(C)C)NC(=O)[C@H](CCCCN)NC(=O)[C@H](C(C)C)NC(=O)[C@H](CCCCN)NC2=O
- IC50 (HeLa): 41 µM
- HC50 at 0.5 h [1]: 4 µM
- selectivity ratio [2]: 0.2
- selectivity ratio [3]: 4
- selectivity ratio [4]: 0.1
